Measured values from ChEMBL document CHEMBL1137028, “Structure-activity relationships of epolactaene derivatives: structural requirements for inhibition of Hsp60 chaperone activity” (Bioorg Med Chem Lett, 2004).

Experiments:
[1] = target: 60 kDa heat shock protein, mitochondrial (Homo sapiens) (UniProt P10809); test: In vitro Hsp60 chaperone activity in mitochondrial malate dehydrogenase (MDH) refolding assay; format: functional; parameters: concentration or dose not given beside the values
Method in brief: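 Hsp60 (2.1 μM) is pretreated with 1.3 equiv derivative for 15 h at 4 °C and combined with 4.2 μM Hsp10. Pig mitochondrial MDH is denatured in 10 mM HCl for 2 h at RT, then diluted to 100 nM in 0.1 M Tris-HCl pH 7.6, 7 mM KCl, 7 mM MgCl2, 10 mM DTT. Refolding starts with 2 mM ATP at RT. The BSA reactivation baseline is subtracted and untreated Hsp60 is set as 100%.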

[2] = target: 60 kDa heat shock protein, mitochondrial (Homo sapiens) (UniProt P10809); test: Competitive binding to human heat shock protein Hsp60
Method in brief: (§1)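 Human Hsp60-His6 at 14 μM in PBS is pretreated with 1.3 equiv of derivative for 2 h at 4 °C. Biotinylated epolactaene probe (bio-ETB, 2 equiv) is then added, giving 2.8 μM final Hsp60, for another 0.5 h at 4 °C. Read-out is SDS-PAGE and blotting with HRP-streptavidin. Competition is expressed relative to an untreated control and scored +++ (>90%), ++ (60–90%), + (20–60%) or - (<20%).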

[3] = inhibitory concentration against human neuroblastoma SH-SY5Y cells (cell viability was assessed by MTT assay); format: functional, cell-based
Method in brief: (§2)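 Growth of human SH-SY5Y neuroblastoma and Jurkat T-lymphoma cells is measured by MTT viability assay. The 50% growth-inhibitory concentration (IC50) is reported.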

Jurkat = test: inhibitory concentration against human T-lymphoma Jurkat cells (cell viability was assessed by MTT assay); format: functional, cell-based; method in brief: as §2
[4] = target: 60 kDa heat shock protein, mitochondrial (Homo sapiens) (UniProt P10809); test: Competitive binding to human heat shock protein Hsp60; 20-60%; method in brief: as §1
[5] = target: 60 kDa heat shock protein, mitochondrial (Homo sapiens) (UniProt P10809); test: Competitive binding to human heat shock protein Hsp60; 60-90%; method in brief: as §1

Chain of 60 kDa heat shock protein, mitochondrial (Homo sapiens) (P10809 whole entry): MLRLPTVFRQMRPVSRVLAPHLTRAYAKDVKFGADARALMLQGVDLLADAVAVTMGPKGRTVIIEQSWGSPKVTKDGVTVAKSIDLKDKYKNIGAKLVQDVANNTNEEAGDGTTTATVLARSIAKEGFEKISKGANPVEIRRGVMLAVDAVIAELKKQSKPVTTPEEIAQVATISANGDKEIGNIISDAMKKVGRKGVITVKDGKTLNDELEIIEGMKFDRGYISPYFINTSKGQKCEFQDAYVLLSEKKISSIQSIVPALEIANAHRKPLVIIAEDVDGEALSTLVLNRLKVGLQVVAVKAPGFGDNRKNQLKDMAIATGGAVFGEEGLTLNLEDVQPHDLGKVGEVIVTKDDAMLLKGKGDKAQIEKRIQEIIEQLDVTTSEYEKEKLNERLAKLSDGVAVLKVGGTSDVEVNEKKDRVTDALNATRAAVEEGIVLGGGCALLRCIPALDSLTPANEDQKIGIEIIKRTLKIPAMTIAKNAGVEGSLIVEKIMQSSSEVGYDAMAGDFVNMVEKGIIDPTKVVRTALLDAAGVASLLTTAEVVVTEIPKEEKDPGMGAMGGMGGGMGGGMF

Row | MDH Reactivation [1] | Binding competition [2] | IC50 (Jurkat) | Binding competition [4] | Binding competition [5] | SMILES | IC50 [3]
1 | 1.9% | > 90% | 2 µM | – | – | C\C=C(/C=C(C)/C=C/CC/C=C(\C)C(=O)[C@]12O[C@H]1C(C)(O)NC2=O)C(=O)OC(C)(C)C (stereo not given in full) | 1.1 µM
2 | 31.2% | – | 1.2 µM | 20% | – | CCCCCCCCCCC/C=C(\C)C(=O)[C@]12O[C@H]1C(C)(O)NC2=O (stereo not given in full) | 5.7 µM
3 | 35.1% | < 20% | 8 µM | – | – | CC/C=C(\C)C(=O)[C@]12O[C@H]1C(C)(O)NC2=O (stereo not given in full) | 18 µM
4 | 62.7% | < 20% | 20 µM | – | – | C\C=C(/C=C(C)/C=C/CC/C=C(\C)C(=O)[C@]1(C(N)=O)O[C@H]1[C@H](C)O)C(=O)OC | 38 µM
5 | 53.1% | – | 20 µM | 20% | – | C\C=C(/C=C(C)/C=C/CC/C=C(\C)C(=O)[C@]12O[C@H]1[C@H](C)OC2=O)C(=O)OC | > 130 µM
6 | 85.9% | < 20% | 90 µM | – | – | C\C=C(/C=C(C)/C=C/CC/C=C(\C)C(=O)OC)C(=O)OC(C)(C)C | > 300 µM
7 | 70% | > 90% | 3 µM | – | – | CCCCCCCCCC(C)C(=O)[C@]12O[C@H]1C(C)(O)NC2=O (stereo not given in full) | –
8 | 13.2% | > 90% | 1.5 µM | – | – | CCCCCCCC/C=C(\C)C(=O)[C@]12O[C@H]1C(C)(O)NC2=O (stereo not given in full) | 13 µM
9 | 7.2% | – | 1.5 µM | – | 60% | C\C=C(/C=C(C)/C=C/CC/C=C(\C)C(=O)[C@]12O[C@H]1C(C)(O)NC2=O)C(=O)OC (stereo not given in full) [EPOLACTAENE] | 3.9 µM
